The text below walks through data of ChEMBL document CHEMBL3861959, “Synthesis and antiproliferative evaluation of novel 2-(4H-1,2,4-triazole-3-ylthio)acetamide derivatives as inducers of apoptosis in cancer cells” (Eur J Med Chem, 2016).

Converted amounts (≈) assume the structure as drawn.

Series [1] can be described thus: Cytotoxicity against human MT4 cells assessed as decrease in cell viability after 5 days by MTT assay. The series is classed as toxicity, cell-based. The method in brief:
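MT-4 cells in mock-infected wells of the anti-HIV MTT setup. Compounds in serial five-fold dilutions in triplicate, cells at 6 × 10^5 cells/mL. Absorbance at 540 and 690 nm, median OD of three wells. CC50 is the concentration that lowers OD540 of the mock-infected control by 50%.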
Background: Tetrazolium dyes change colour on reduction, which living cells bring about.

A short description of series [2]: Selectivity index, ratio of CC50 for human MT4 cells to EC50 for HIV1 3B. As to conditions: read-out: Ratio CC50/EC50. The series is classed as toxicity, cell-based. The method in brief: (§1)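 HIV-1 IIIB and HIV-2 ROD tested in MT-4 cells by MTT. Serial fivefold dilutions of compound added to triplicate mock- and virus-infected wells. MT-4 cells at 6 × 10^5 cells/mL. Absorbance read at 540/690 nm; median OD of three wells used. CC50 is the concentration reducing mock-infected OD540 by 50%. […]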

The nature of series [3]: Antiviral activity against HIV2 ROD infected in human MT4 cells assessed as protection against virus-induced cytopathic effect after 5 days MTT assay. In kind it is functional, cell-based, Human immunodeficiency virus type 2 (ISOLATE ROD). Particulars: Human immunodeficiency virus 2, MT4, 120 h. The method in brief:
(§2)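 HIV-1 strain IIIB and HIV-2 strain ROD in MT-4 cells, MTT-based. Test compounds in serial five-fold dilutions, in triplicate wells run alongside mock-infected cells, with untreated infected and mock controls. MT-4 cells resuspended at 6 × 10^5 cells/mL. Absorbance read at 540 and 690 nm, median OD of three wells. EC50 is the 50% effective concentration.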
In general terms: Cytopathic effects are the visible damage that an infection or toxin causes in cultured cells.

Series [4] is described as follows: Selectivity index, ratio of CC50 for human MT4 cells to EC50 for HIV2 ROD. The series is classed as toxicity, cell-based. As to conditions: read-out: Ratio CC50/EC50. The method in brief:
as §1

The test system of series [5] is Human immunodeficiency virus 1. Nature of the series: Antiviral activity against HIV1 3B infected in human MT4 cells assessed as protection against virus-induced cytopathic effect after 5 days MTT assay. Particulars: Human immunodeficiency virus 1, 3B, MT4, 120 h. In kind it is functional, cell-based. The method in brief: as §2
Series [6] is described as follows: Cytotoxicity against human K562 cells assessed as decrease in cell proliferation after 72 hrs by XTT assay. Particulars: K562, 72 h.

A word on the CC50: it is the concentration giving 50% cytotoxicity. In general, EC50 refers to the concentration needed to bring the measured effect to its halfway point. With `Nc1ccn([C@H]2CC[C@@H](CO)O2)c(=O)n1` [ZALCITABINE], the 50% cytotoxic concentration (CC50) at 120 h in series [1] was greater than 20 µg/mL. The results for the selectivity ratio in series [2] and in series [4] were greater than 127 and greater than 108, respectively. Also, the 50% effective concentration (EC50) in series [3] came out at 0.19 µg/mL (≈ 0.9 µM).

For the compound `O=C(CSc1nnc(COc2ccc3ccccc3c2)n1Cc1ccccc1)Nc1ccc(Cl)cc1`, in series [1], the CC50 at 120 h is no less than 4.93 µg/mL. For the same compound, the 50% effective concentration (EC50) in series [5] and in series [3] was greater than 4.93 µg/mL throughout. The selectivity ratio in series [2] and in series [4] was no more than 1 throughout.

In the case of `O=c1[nH]cnc2c1ncn2[C@H]1CC[C@@H](CO)O1` [DIDANOSINE], the CC50 at 120 h in series [1] is greater than 50 µg/mL. Further, the results for the EC50 in series [5] and in series [3] were 2.09 µg/mL (≈ 8.85 µM) and 3.78 µg/mL (≈ 16 µM), respectively. Also, the selectivity ratio in series [2] was greater than 24; in series [4], greater than 13.

`S=c1[nH]nc(COc2ccc3ccccc3c2)n1Cc1ccccc1`: the CC50 at 120 h in series [1] was no less than 85.8 µg/mL. For the same compound, the half-maximal effective concentration (EC50) in series [5] and in series [3] was greater than 85.8 µg/mL in each case. In addition, the selectivity ratio in series [2] and in series [4] was no more than 1 in each case.

Take `Cc1ccc(C(C)C)c(OCc2nnc(SCC(=O)Nc3ccc([N+](=O)[O-])cc3)n2Cc2ccccc2)c1`: the 50% cytotoxic concentration (CC50) at 120 h in series [1] was 11.2 µg/mL (≈ 21 µM). Also, the EC50 in series [5] and in series [3] was greater than 11.2 µg/mL in each case. Further, the selectivity ratio in series [2] and in series [4] was less than 1 in each case.

`O=C(CSc1nnc(COc2ccc3ccccc3c2)n1Cc1ccccc1)Nc1ccc([N+](=O)[O-])cc1`: in series [1], the half-maximal cytotoxic concentration (CC50) at 120 h was no less than 116 µg/mL. The 50% effective concentration (EC50) in series [5] and in series [3] was greater than 116 µg/mL throughout. In addition, the selectivity ratio in series [2] and in series [4] was no more than 1 in each case.

For `CC(=O)Nc1ccc(OCc2n[nH]c(=S)n2Cc2ccccc2)cc1`, the CC50 at 120 h in series [1] amounted to 79 µg/mL (≈ 223 µM). Moreover, the EC50 in series [5] and in series [3] was greater than 79 µg/mL each time. Moreover, the selectivity ratio in series [2] and in series [4] was less than 1 in each case.

As to `CCOC(=O)c1ccc(NC(=O)CSc2nnc(COc3ccc4ccccc4c3)n2Cc2ccccc2)cc1`, in series [1], the CC50 at 120 h is no less than 90.7 µg/mL. Further, the 50% effective concentration (EC50) in series [5] and in series [3] was greater than 90.7 µg/mL each time. The selectivity ratio in series [2] and in series [4] was no more than 1 in each case.

Take `O=C(CSc1nnc(COc2ccc3ccccc3c2)n1Cc1ccccc1)Nc1ccc(Br)cc1`: in series [1], the CC50 at 120 h came to 58 µg/mL (≈ 104 µM). In addition, the EC50 in series [5] and in series [3] was greater than 58 µg/mL in each case. Moreover, the selectivity ratio in series [2] and in series [4] was less than 1 each time.

As to `Cc1ccc(C(C)C)c(OCc2nnc(SCC(=O)Nc3ccc(Br)cc3)n2Cc2ccccc2)c1`, the 50% cytotoxic concentration (CC50) at 120 h in series [1] is 66.7 µg/mL (≈ 118 µM). For the same compound, the EC50 in series [5] and in series [3] was greater than 66.7 µg/mL throughout. For the same compound, the selectivity ratio in series [2] and in series [4] was less than 1 in each case.

For the compound `CC(=O)Nc1ccc(OCc2nnc(SCC(=O)Nc3ccc(S(N)(=O)=O)cc3)n2Cc2ccccc2)cc1`, the cytotoxic concentration (CC50) at 120 h in series [1] is greater than 125 µg/mL. The half-maximal effective concentration (EC50) in series [5] and in series [3] was greater than 125 µg/mL in each case. Further, the selectivity ratio in series [2] and in series [4] was 1 in each case.

As for `Cc1ccnc2c1NC(=O)c1cccnc1N2C1CC1` [NEVIRAPINE], the 50% cytotoxic concentration (CC50) at 120 h in series [1] was greater than 4 µg/mL. In addition, the selectivity ratio is greater than 80 in series [2] and less than 1 in series [4]. In addition, the EC50 in series [3] is greater than 4 µg/mL.

On to `CCOC(=O)c1ccc(NC(=O)CSc2nnc(COc3cc(C)ccc3C(C)C)n2Cc2ccccc2)cc1`, for which the CC50 at 120 h in series [1] is 19.8 µg/mL (≈ 35.5 µM). Besides, the 50% effective concentration (EC50) in series [5] and in series [3] was greater than 19.8 µg/mL in each case. Also, the selectivity ratio in series [2] and in series [4] was less than 1 throughout.

As to `CCOC(=O)c1ccc(NC(=O)CSc2nnc(COc3ccc(NC(C)=O)cc3)n2Cc2ccccc2)cc1`, the cytotoxic concentration (CC50) at 120 h in series [1] was found to be 91.1 µg/mL (≈ 163 µM). Besides, the EC50 in series [5] and in series [3] was greater than 91.1 µg/mL in each case. Besides, the selectivity ratio in series [2] and in series [4] was less than 1 throughout.

For the compound `CC(=O)Nc1ccc(OCc2nnc(SCC(=O)Nc3ccc(Cl)cc3)n2Cc2ccccc2)cc1`, the CC50 at 120 h in series [1] worked out at 14 µg/mL (≈ 26.8 µM). Also, the EC50 in series [5] and in series [3] was greater than 14 µg/mL in each case. Moreover, the selectivity ratio in series [2] and in series [4] was less than 1 throughout.

On to `Cc1cn([C@H]2C[C@H](N=[N+]=[N-])[C@@H](CO)O2)c(=O)[nH]c1=O` [ZIDOVUDINE], for which the CC50 at 120 h in series [1] is greater than 25 µg/mL. Moreover, the EC50 turned out to be 0.0022 µg/mL (≈ 0.00823 µM) in series [5] and 0.00094 µg/mL (≈ 0.00352 µM) in series [3]. The selectivity ratio in series [2] was greater than 11600; in series [4] it was greater than 26700.

In the case of `NS(=O)(=O)c1ccc(NC(=O)CSc2nnc(COc3ccc4ccccc4c3)n2Cc2ccccc2)cc1`, the half-maximal cytotoxic concentration (CC50) at 120 h in series [1] came to 94.5 µg/mL (≈ 169 µM). For the same compound, the EC50 in series [5] and in series [3] was greater than 94.4 µg/mL throughout. The selectivity ratio in series [2] and in series [4] was less than 1 in each case.

Regarding `Cc1ccc(C(C)C)c(OCc2n[nH]c(=S)n2Cc2ccccc2)c1`, the CC50 at 120 h in series [1] came out at 13.1 µg/mL (≈ 37 µM). The EC50 in series [5] and in series [3] was greater than 13.1 µg/mL in each case. The selectivity ratio in series [2] and in series [4] was less than 1 throughout.

Turning to `CC(=O)Nc1ccc(OCC(=O)NNC(=S)NCc2ccccc2)cc1`, in series [1], the CC50 at 120 h amounted to 83.5 µg/mL (≈ 224 µM). Also, the 50% effective concentration (EC50) in series [5] and in series [3] was greater than 83.5 µg/mL throughout. The selectivity ratio in series [2] and in series [4] was less than 1 throughout.

As a reminder, the IC50 is the midpoint of a concentration-inhibition curve. Regarding `Cc1ccc(NC(=O)c2ccc(CN3CCN(C)CC3)cc2)cc1Nc1nccc(-c2cccnc2)n1` [IMATINIB], the IC50 in series [6] came out at 310 nM.

On to `CC(=O)Nc1ccc(OCc2nnc(SCC(=O)Nc3ccc([N+](=O)[O-])cc3)n2Cc2ccccc2)cc1`, for which the half-maximal cytotoxic concentration (CC50) at 120 h in series [1] stood at 105 µg/mL (≈ 197 µM). In addition, the EC50 in series [5] and in series [3] was greater than 105 µg/mL each time. Also, the selectivity ratio in series [2] and in series [4] was less than 1 each time.

As to `Cc1ccc(C(C)C)c(OCC(=O)NNC(=S)NCc2ccccc2)c1`, the half-maximal cytotoxic concentration (CC50) at 120 h in series [1] was determined as 12.6 µg/mL (≈ 34 µM). Besides, the EC50 in series [5] and in series [3] was greater than 12.6 µg/mL throughout. Moreover, the selectivity ratio in series [2] and in series [4] was less than 1 each time.

For the compound `O=C(COc1ccc2ccccc2c1)NNC(=S)NCc1ccccc1`, the CC50 at 120 h in series [1] is no less than 61.4 µg/mL. The EC50 in series [5] and in series [3] was greater than 61.4 µg/mL throughout. The selectivity ratio in series [2] and in series [4] was no more than 1 throughout.
